PostGolgi yeast: growth inhibition of a yeast mutant, post-Golgi transport screen; post-Golgi transport phenotypic cell assay; inhibition, % at 10 µM; AID 739; hit rate 0.9% among 98,000;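 note: yeast cells grown in 1536-well plates; yeast grown about 18 h at 30C before absorbance read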
HePTP inh: blocks human HePTP tyrosine phosphatase | inhibition, % at 20 µM | recombinant HePTP phosphatase activity, OD absorbance | hit rate 0.64% among 110,000; in the data active = inhibition above about 50%;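 note: plate controls were vehicle for no effect and reference inhibitor for full effect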
Target sequence (P35236 whole entry, looked up): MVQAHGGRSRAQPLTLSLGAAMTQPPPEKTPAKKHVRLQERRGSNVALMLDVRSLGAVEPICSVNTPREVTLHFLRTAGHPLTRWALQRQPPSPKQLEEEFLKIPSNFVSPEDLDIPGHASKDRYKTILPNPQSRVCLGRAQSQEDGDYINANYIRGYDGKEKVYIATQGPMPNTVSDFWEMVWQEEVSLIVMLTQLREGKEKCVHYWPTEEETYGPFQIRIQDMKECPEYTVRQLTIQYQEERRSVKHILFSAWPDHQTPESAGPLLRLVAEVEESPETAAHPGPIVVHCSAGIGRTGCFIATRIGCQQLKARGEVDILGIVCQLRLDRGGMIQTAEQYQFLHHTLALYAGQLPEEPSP
PostGolgi ctrl: inhibits growth of the yeast control strain; efflux-deficient yeast background strain, growth absorbance A615, 16 h; inhibition, % at 10 µM; hit rate 5% among 98,000
tolC growth inh: growth inhibitors of E. coli BW25113 tolC mutant; OD615; growth inhibition, % at 10 µM (by protocol); hit rate 2.2% among 65,000; AID 573;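 active = growth inhibition at or above a cutoff equal to the mean over every tested compound plus 3 SD, cut at about 60% in these data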;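 note: growth measured after 20 h incubation at 37 °C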
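signal = optical density read at 615 nm | test system = E. coli ΔtolC::kan strain BW25113 | timing = 20 h compound exposure of bacteria at 37 °C | buffer or medium = LB medium plus 50 µg/mL kanamycin | compound dosing = 10 µM final, single dose | evaluation = % inhibition of E. coli growth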
E coli WT exp: growth inhibitors of E. coli BW25113 wild type. OD600 absorbance. growth inhibition, % at 100 µM. hit rate 0.15% among 98,000;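 active = growth inhibition above about 50% at one test dose, limit read from the data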;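 note: growth measured after 20 h incubation at 37 °C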
PLAP act: activates human placental alkaline phosphatase; P05187; purified PLAP enzyme, luminescent substrate read-out; stronger effect = higher value; activation fold at 20 µM; hit rate 1.2% among 96,000; in the data active = activation fold above about 2
* hit, by the source's call; · = no result shown. Most compounds without a hit are left out; they make up all but 5.4% or so of the library. Cut-off read from the data, not from the text of the source, unless noted: active = inhibition above about 30%; inactive = the rest.

SMILES	PostGolgi yeast	HePTP inh	PostGolgi ctrl	tolC growth inh	E coli WT exp	PLAP act
COC(=O)CSc1nc2ccccc2o1	4	0	-3	-9	-7	1
Cc1ccc(-c2cc(-c3ccccc3[N+](=O)[O-])[nH]n2)c(O)c1	-2	·	41*	·	26	2*
Cc1onc(-c2c(F)cccc2Cl)c1C(=O)Nc1sc2c(c1C(N)=O)CCC2	-13	·	33*	·	-18	0.9
CCN(CC)C(=O)c1cc2sc3ccccc3c2s1	-7	-5	30*	56	8	1.3
O=C(Nc1ccc2oc(Cc3ccc(Cl)cc3)nc2c1)c1cccnc1	5	11	4	69*	-15	1.3
CC1CCN(c2nc3ccccc3n3cnnc23)CC1	·	-2	·	·	·	·
O=C1OC(c2ccccc2)=C/C1=C/N1CCCCC1	-1	-2	31*	7	-2	1
NC(=O)c1ccsc1NC(=O)C1CCCN1S(=O)(=O)c1ccc(Cl)cc1 (stereo unspecified)	-7	6	36*	18	7	1.1
CCN(C(=O)N1CCOCC1)c1ccccc1	·	4	·	·	·	·
COc1ccc(C2=Nn3c(nnc3-c3ccc(OC)cc3)SC2)cc1	29	-4	42*	27	-1	1.1
CC(C)(C)c1ccc(OCc2nc(-c3ccccn3)no2)c(Br)c1	-1	4	32*	100*	3	1.5
CN(C)/C=C/C=C/C=C1\CCC/C(=C\C=C\N(C)C)C1=O	·	-1	·	·	·	·
NC(=O)c1cc(NC(=O)C(c2ccccc2)c2ccccc2)ccc1Cl	·	9	·	·	·	·
Clc1ccc2nc(-c3ccc(Br)s3)cn2c1	-4	·	31*	·	-17	0.9
Cc1cc2cc(CN(CCN3CCOCC3)C(=O)Nc3ccccc3F)c(=O)[nH]c2cc1C	18	7	0	19	3	1.3
Cc1ccc(-n2nnnc2C(Cl)(Cl)c2nnnn2-c2ccc(C)cc2)cc1	108*	·	100*	·	-2	0.9
Cn1c(=O)c2c(nc(N3CCNCC3)n2Cc2cccc3ccccc23)n(C)c1=O	-4	6	8	-32	4	1.5
C=C(C)c1cccc(C(C)(C)NC(=O)Nc2ncccn2)c1	3	4	57*	-12	8	1
O=C(Nc1ncccc1O)c1cccc(S(=O)(=O)N2CCc3ccccc32)c1	-5	7	34*	16	-4	2.5*
CCOc1ccc(OCC)c(NC(=O)CN2CCN(c3cccc(C)c3C)CC2)c1	8	6	16	-16	-18	·
CC(C)(C)n1nnnc1CN(Cc1cccnc1)Cc1ccccc1Cl	50*	·	20	·	7	1.6
COc1ccc(/C=C(\NC(=O)c2ccccc2)C(=O)Nc2ccc(Cl)cc2)cc1OC	·	3	·	·	·	·
CCOc1c(OC(C)=O)ccc(/C=C/c2ccc3cccc(OC(C)=O)c3n2)c1[N+](=O)[O-]	9	·	7	·	-3	1.1
Cc1ccc2[nH]c(C(=O)O)c(NC(=O)CN3CCN(c4cccc(C)c4C)CC3)c2c1	0	2	2	96*	-4	1.5
COc1ccc(OC)c(Nc2nc(-c3sc(C)nc3C)cs2)c1	0	-4	48*	7	-14	2.1*
SMILES	PostGolgi yeast	HePTP inh	PostGolgi ctrl	tolC growth inh	E coli WT exp	PLAP act
COc1ccc(CCn2nnnc2C(C(C)C)N2CCN(c3ncccn3)CC2)cc1OC (stereo unspecified)	-1	3	35*	-1	1	1.6
COc1cc(S(=O)(=O)N2CCOCC2)ccc1NC(=O)COC(=O)C12CC3CC(CC(C3)C1)C2	-10	16	35*	-7	-1	1
CC(C)(C)C(=O)Cn1c(=N)n(Cc2ccccc2Cl)c2ccccc21	3	·	15	·	-6	0.6
CCN(CC(=O)Nc1ccccc1C(=O)OC)S(=O)(=O)c1ccc(OC)cc1	-6	7	40*	9	2	0.9
Cc1cc(Nc2ccccc2)n(-c2nc3ccccc3[nH]2)n1	3	-9	41*	95*	-10	1.1
COc1ccc2c(=O)c3c(=O)n(Cc4ccco4)c(-c4ccccc4)nc3oc2c1	28	1	58*	14	-12	0.8
CCOc1cc(S(=O)(=O)Nc2ccc(CC)cc2)ccc1Cl	-8	·	41*	·	-16	1
Cc1cc(NCCCn2ccnc2)n2nc(C)c(-c3ccccc3)c2n1	3	·	12	·	-5	1.6
CCCOc1c(Cl)cc(/C=C2/SC(=S)NC2=O)cc1OC	·	-2	·	·	·	·
CC(C)CC(c1nnnn1C(C)C)N1CCN(c2ccccc2)CC1 (stereo unspecified)	-7	·	61*	·	-2	1.2
CCC(=O)c1cc(F)c(N2CCN(S(=O)(=O)c3ccc(C)cc3)CC2)cc1C	28	3	35*	23	-7	1.3
O=C(N/N=C\c1cc(I)ccc1O)c1ccc(Br)cc1	·	103*	·	·	·	·
Cc1ccc(S(=O)(=O)Nc2ccc3c(c2)oc2ccccc23)cc1	·	2	·	·	·	·
O=C1CCCCCN1CSc1nc2ccccc2s1	-6	1	46*	4	2	1.3
Cc1cc(C)nc(NC(=O)CSc2nc3cc(Cl)ccc3s2)n1	-2	·	36*	·	-2	1
Cc1ccc(S(=O)(=O)N2CCC(C(=O)N3CCN(Cc4ccccc4)CC3)CC2)cc1	0	10	24	10	-1	1.4
Cc1oc(C)c2c(=O)ccc3c(c12)OC(N)=C(C#N)C3c1ccc(F)cc1 (stereo unspecified)	-1	6	-5	6	24	1.1
COc1ccccc1N1C(=O)NC(=O)/C(=C\c2cc3ccccc3n2C)C1=O	·	0	·	·	·	·
O=C(CSc1nc2ccccc2o1)Nc1ccc(N2CCOCC2)c(Cl)c1	-6	10	1	46	29	1
O=C(NCc1ccco1)c1ccccc1NS(=O)(=O)c1ccc2c(c1)OCCO2	11	-6	2	12	12	1.2
O=C(NCCC1=CCCCC1)C1CC(=O)N(C2CCCCC2)C1 (stereo unspecified)	3	6	11	-4	3	1.2
Cc1cccc(OCC(=O)O/N=C(\N)Cc2ccc(Cl)cc2)c1	30*	-15	-2	·	3	0.9
CCCCCn1c(N2CCN(c3cccc(Cl)c3)CC2)nc2c1c(=O)[nH]c(=O)n2C	28	4	20	-1	-3	2*
CCOC(=O)c1cc(-c2ccc(Cl)cc2)nc2c1c(C)nn2CCC#N	3	·	15	·	-5	1
COCC(C)NS(=O)(=O)c1ccc(C)cc1 (stereo unspecified)	11	·	7	·	-1	0.8
O=C(Nc1ccccc1N1CCCCC1)c1ccco1	2	·	33*	·	11	0.9
N#Cc1cccc(NC(=O)/C=C/C(=O)O)c1	·	6	·	·	·	·
CN(CC(=O)N1CCCCCC1)S(=O)(=O)c1ccc(Br)s1	8	-12	15	-2	3	1
CCN1CCN(Cc2cccc(Oc3ccc(Cl)cc3)c2)CC1	20	·	-5	·	9	1.7
CCOC(=O)C(=CC1=C/C(=C/N(C)C)C(=O)O1)C(=O)OCC	·	81*	·	·	·	·

Source: PubChem BioAssay (several laboratories)
